Bioassay records as filed in PubChem.
This is a sample that favours compounds with a hit; in the whole collection about 3% have one here.
CendR NRP1 mod: modulators of CendR peptide binding to human neuropilin-1; O14786; FAM-RPARPAR peptide binding to NRP-1, fluorescence polarization; inhibition, % at 25 µM; actives 0.85% (n = 360,000); AID 602438;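 active = inhibition or corrected inhibition above about 18%, plus a signal ratio from 0.5 to 1.5, limit read from the data, passing the limit was not always enough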
HIF activator: HIF pathway transcriptional activation | actives 0.32% (n = 300,000) | activation, % at 7.5 µM (by protocol) | U2OS HRE-luciferase reporter, luminescence; normalized: DMSO 0%, desferrioxamine 100%;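 active = mean activation of at least 10% of the iron chelator positive control signal, with at least half of replicates also reaching 10%; inconclusive = mean and replicate majority disagree about reaching 10%; inactive = mean and most replicates under 10%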
T cruzi repl: blocks replication of Trypanosoma cruzi; T. cruzi beta-gal in NIH3T3, luminescence, 90 h; inhibition, % (test concentration not listed); actives 1.4% (n = 300,000); AID 1885;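 active = mean inhibition across valid replicates above about 55%, limit read from the data; inconclusive = mean below that limit but half or more replicates reach it; inactive = mean below it, under half of replicates reach it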;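 note: signal also drops with host cell toxicity which is not excluded here; 0% = plate median of DMSO wells and 100% = zero luminescence signal; higher percent means less beta-gal luminescence so fewer parasites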
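Material: NIH/3T3 host cells with β-galactosidase reporter T. cruzi; Input: 5,000 host fibroblasts per well; Medium: DMEM, 2% fetal bovine serum; Compound: 50 nL DMSO compound solution per well; Schedule: 3 h host attachment, then at least 90 h co-culture; Detection: luminescent β-galactosidase signal after 60 min lysis.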
AI-2 QS modul: Vibrio harveyi AI-2 quorum sensing modulation. Vibrio harveyi JMH597 AI-2 luminescence/OD600 ratio, 9 h; hits give low values; strain lacks LuxN and CqsS sensors; 0 = neutral-control median. activity change, % at 7.5 µM. actives 0.4% (n = 300,000). AID 2094; in the data active = activity change below about -75%, passing the limit was not always enough; inconclusive = no clear call, values can overlap the other calls;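 note: luminescence divided by OD600 gain over 9 h not by final OD600 alone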
Yeast superoxide: lowers age-related superoxide in aged yeast cells; actives 0.18% (n = 330,000); S. cerevisiae aged cells, superoxide DHE fluorescence; hits give low values; superoxide response (% of plate mean), % at 10 µM; AID 2690;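 active = superoxide response under a set limit, about three screen SD below normal, cut at about 65% in these data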;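 note: yeast aged for seven days with compound at 30 °C before DHE staining; 100% = average MFI of all compound-treated wells on the plate with controls excluded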
V-ATPase pH: regulators of yeast V-ATPase proton transport; S. cerevisiae, pHLuorin cytosolic pH fluorescence; response, % at 10 µM; actives 0.37% (n = 350,000); AID 504577; in the data active = response mostly above about 7.3%, no sharp cut-off; inactive = mostly below about 5.4%; note: actives read high
* marks the source's active call; other numbers are inactive results; u = inconclusive; x = not tested or not shown.

SMILES	CendR NRP1 mod	HIF activator	T cruzi repl	AI-2 QS modul	Yeast superoxide	V-ATPase pH
C/C=C/c1ccc(OCC(O)CN(C)Cc2ccc(SC)cc2)c(OC)c1 (stereo unspecified)	5.3	0.6	60.0*	0.9	98.8	-0.2
NC(=O)CC(NC(=O)c1ccc(Br)cc1)c1ccc(N2CCN(c3ccc(F)cc3)CC2)c([N+](=O)[O-])c1 (stereo unspecified)	3.5	-0.4	-9.3	6.9	92.5	-2.1
COC(=O)C(Cc1ccccc1)NC(=O)CNS(=O)(=O)c1ccc(Br)cc1 (stereo unspecified)	0.7	-0.1	-11.1	0.3	98.1	-2.9
Cc1ccc(NC(=O)c2c(C(F)(F)F)nn(C)c2SCc2cccc(C(F)(F)F)c2)cc1C	-2.7	1.1	58.8*	-1.4	118.2	-3.4
O=S(=O)(CC(CN1CCCCC1)N1CCCCC1)c1ccc2ccccc2c1 (stereo unspecified)	0.7	0.0	70.6*	29.6	x	-4.7
O=C(CSc1ccccc1)Nc1cccnc1	2.3	0.7	-3.3	15.0	106.2	14.1*
CCOC(=O)c1ccc(NC(=O)CSc2n[nH]c(-c3ccncc3)n2)cc1	-8.2	-0.1	-13.8	8.3	104.8	-2.3
CC(C)n1c(=S)[nH]c2ccccc2c1=O	13.4	-0.1	-16.9	-3.6	111.3	4.6
CCc1ccc(-n2cc(-c3ccc(F)cc3)[n+]3c2SCCC3)cc1	9.6	-0.1	56.3*	7.1	95.2	1.1
COc1ccc(C(=O)NCCc2nc3cc([N+](=O)[O-])ccc3n2C)cc1	-2.7	25.9*	-12.5	17.0	92.5	-1.0
Cc1c(O)ccc(C(=O)CN2CCN(c3ccccc3F)CC2)c1O	4.9	-0.2	-17.0	18.4	96.3	-1.2
COc1ccc(/C=C(\C#N)c2nc3ccccc3[nH]2)cc1O	4.4	13.0*	-1.3	9.5	x	2.4
COC(=O)CSC1=NS(=O)(=O)c2ccccc21	-26.2	-0.1	-5.9	47.9	85.4	11.3*
CN1/C(=C/c2cc[n+](C)c3ccccc23)C=Cc2ccccc21	12.9	x	x	x	x	5.3
CCOC(=O)CN1C(=N)N(c2nc(NC(C)C)nc(OC)n2)CC1=O	-2.1	-0.9	0.9	1.2	108.1	1.4
CCOCCCNC(=O)/C(C#N)=C/c1ccc([N+](=O)[O-])o1	-51.0	0.8	74.3*	-83.4*	109.1	16.2
CCOc1ccc(NC(=O)CC2SC(N)=NC2=O)c([N+](=O)[O-])c1 (stereo unspecified)	10.4	0.3	-6.5	3.0	115.5	0.0
N=c1c2c(n(Cc3cccc(Cl)c3)c3c1CCC3)CCCC2	3.7	-0.1	58.4*	7.6	98.0	x
Cc1cc(N2CCN(C)CC2)nc2ccc(NC(=S)NCCCN3CCc4ccccc4C3)cc12	7.4	1.0	48.7	25.3	94.0	-1.1
Fc1ccc(/C=N/NC2=Nc3cccc4cccc2c34)cc1	-72.1	2.8	7.9	-0.1	94.6	1.3
Cc1ccc(N2C(=O)CC(N3CCN(C4CCc5ccccc5C4)CC3)C2=O)cc1 (stereo unspecified)	4.1	0.1	17.6	12.6	95.8	1.5
Cc1ccc2c(C)c(C(=O)N3CCC(C(N)=O)(N4CCCCC4)CC3)oc2c1C	-1.8	x	x	x	x	0.2
N#Cc1cc(Oc2ccc3ccccc3c2)c(-n2nnc3ccccc32)cc1C#N	-3.0	x	x	10.1	97.9	0.0
O=C(Nc1ccc2nc(-c3ccc(Br)o3)[nH]c2c1)c1cccs1	-9.5	2.6	68.5*	3.4	111.2	-2.5
CCN(CC)C(=O)c1nc[nH]c1C(=O)N1CCN(c2ccccc2)CC1	30.3*	x	x	x	98.3	-2.6
Cc1ccc(SCC(=O)OCC(=O)NCC2CCCCC2)cc1C	0.9	0.2	0.0	31.1	111.6	7.1
Cc1ccc(C)c(-c2nn(-c3cc(N4CCN(CCO)CC4)ccc3[N+](=O)[O-])c(=O)c3ccccc23)c1	-5.8	-0.7	60.8*	-4.6	108.1	-4.0
